# Measurements: ChEMBL document CHEMBL5724801, “EUbOPEN Chemogenomics Library - Multiplex” (2024)
# Values joined by “and” are separate entries in the source; they are usually repeats but may differ in a detail not shown here. Equal values may be shown once.
# Tested on: Fibroblast
# Assay: Multiplex assay against human fibroblast
# Assay type: toxicity, cell-based
# Procedure, shortened: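 Tubulin, mitochondrial-mass and membrane-permeability phenotypes are per cents of healthy-nucleus cells. Cells were gated by CellPathfinder machine learning into Hoechst high-intensity objects or normal cells, normal cells into healthy, pyknosed or fragmented nuclei, and pyknosed cells into mitotic or apoptotic. Before that, live cells stained at seeding with Hoechst33342, BioTracker Green Microtubule Cytoskeleton Dye, MitoTracker Red and Annexin V Alexa Fluor 680 were imaged on a CQ1 microscope at 37°C and 5% CO2 after compound addition.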
# [1] = 12 h, 1 µM, compound concentration 1 uM
# [2] = 12 h, 10 µM, compound concentration 10 uM
# [3] = 24 h, 1 µM, compound concentration 1 uM
# [4] = 24 h, 10 µM, compound concentration 10 uM
# [5] = 48 h, 1 µM, compound concentration 1 uM
# [6] = 48 h, 10 µM, compound concentration 10 uM
compound,measurement,setting,value
CC(C)C[C@H](NC(=O)c1cc2ccccc2s1)C(=O)N1CCN(C(=O)[C@H](CO)NS(=O)(=O)c2ccc(Cl)cc2Cl)CC1,Population Fragmented Nuclei (%),[1],14.47% and 9.24%
same,Population Healthy Nuclei (%),[1],51.57% and 56.52%
same,Population Hoechst High Intensity Objects (%),[1],0%
same,Population Membrane Permeable-Phenotype (%),[1],7.32% and 5.77%
same,Population Mitochondria Different-Phenotype (%),[1],17.07% and 18.27%
same,Population Mitotic Cells (%),[1],88.89% and 55.56%
same,Population Normal (%),[1],100%
same,Population Pyknosed Nuclei (%),[1],33.96% and 34.24%
same,Population Tubulin-Different-Phenotype (%),[1],35.37% and 45.19%
same,Total Cell Count,[1],159 and 184
same,Population Apoptotic (%),[2],10.29% and 22.73%
same,Population Fragmented Nuclei (%),[2],17.22% and 7.1%
same,Population Healthy Nuclei (%),[2],45% and 56.83%
same,Population Hoechst High Intensity Objects (%),[2],0%
same,Population Membrane Permeable-Phenotype (%),[2],19.75% and 36.54%
same,Population Mitochondria Different-Phenotype (%),[2],58.02% and 50.96%
same,Population Mitotic Cells (%),[2],89.71% and 77.27%
same,Population Normal (%),[2],100%
same,Population Pyknosed Nuclei (%),[2],37.78% and 36.07%
same,Population Tubulin-Different-Phenotype (%),[2],81.48% and 96.15%
same,Total Cell Count,[2],180 and 183
same,Population Fragmented Nuclei (%),[3],15.79% and 9.14%
same,Population Healthy Nuclei (%),[3],54.39% and 66.29%
same,Population Hoechst High Intensity Objects (%),[3],0%
same,Population Membrane Permeable-Phenotype (%),[3],9.68% and 7.76%
same,Population Mitochondria Different-Phenotype (%),[3],10.75% and 17.24%
same,Population Mitotic Cells (%),[3],96.08% and 48.84%
same,Population Normal (%),[3],100%
same,Population Pyknosed Nuclei (%),[3],29.82% and 24.57%
same,Population Tubulin-Different-Phenotype (%),[3],45.16% and 50%
same,Total Cell Count,[3],171 and 175
same,Population Apoptotic (%),[4],22.58% and 46.67%
same,Population Fragmented Nuclei (%),[4],11.67% and 8.33%
same,Population Healthy Nuclei (%),[4],71.11% and 66.67%
same,Population Hoechst High Intensity Objects (%),[4],0%
same,Population Membrane Permeable-Phenotype (%),[4],19.53% and 8.33%
same,Population Mitochondria Different-Phenotype (%),[4],49.22% and 55.83%
same,Population Mitotic Cells (%),[4],77.42% and 53.33%
same,Population Normal (%),[4],100%
same,Population Pyknosed Nuclei (%),[4],17.22% and 25%
same,Population Tubulin-Different-Phenotype (%),[4],89.84% and 96.67%
same,Total Cell Count,[4],180
same,Population Fragmented Nuclei (%),[5],10.05% and 9.68%
same,Population Healthy Nuclei (%),[5],78.84% and 78.49%
same,Population Hoechst High Intensity Objects (%),[5],0%
same,Population Mitochondria Different-Phenotype (%),[5],12.75% and 8.22%
same,Population Mitotic Cells (%),[5],85.71% and 50%
same,Population Normal (%),[5],100%
same,Population Pyknosed Nuclei (%),[5],11.11% and 11.83%
same,Population Tubulin-Different-Phenotype (%),[5],33.56% and 65.07%
same,Total Cell Count,[5],189 and 186
same,Population Apoptotic (%),[6],38.89% and 56.52%
same,Population Fragmented Nuclei (%),[6],11.45% and 11.37%
same,Population Healthy Nuclei (%),[6],77.71% and 77.73%
same,Population Hoechst High Intensity Objects (%),[6],0%
same,Population Membrane Permeable-Phenotype (%),[6],6.2% and 8.54%
same,Population Mitochondria Different-Phenotype (%),[6],39.53% and 48.78%
same,Population Mitotic Cells (%),[6],61.11% and 43.48%
same,Population Normal (%),[6],100%
same,Population Pyknosed Nuclei (%),[6],10.84% and 10.9%
same,Population Tubulin-Different-Phenotype (%),[6],82.17% and 96.34%
same,Total Cell Count,[6],166 and 211
COc1ccccc1N1CCN(C[C@@H](C(=O)NC(C)(C)C)c2ccccc2)CC1.Cl.Cl,Population Apoptotic (%),[1],43% and 40%
same,Population Fragmented Nuclei (%),[1],12% and 25%
same,Population Healthy Nuclei (%),[1],70% and 43%
same,Population Hoechst High Intensity Objects (%),[1],2% and 5%
same,Population Membrane Permeable-Phenotype (%),[1],0%
same,Population Mitochondria Different-Phenotype (%),[1],8% and 4%
same,Population Mitotic Cells (%),[1],56% and 60%
same,Population Normal (%),[1],97% and 94%
same,Population Pyknosed Nuclei (%),[1],16% and 30%
same,Population Tubulin-Different-Phenotype (%),[1],37% and 43%
same,Total Cell Count,[1],141 and 155
same,Population Apoptotic (%),[2],50% and 48%
same,Population Fragmented Nuclei (%),[2],20% and 32%
same,Population Healthy Nuclei (%),[2],59% and 42%
same,Population Hoechst High Intensity Objects (%),[2],5%
same,Population Membrane Permeable-Phenotype (%),[2],1% and 6%
same,Population Mitochondria Different-Phenotype (%),[2],20% and 12%
same,Population Mitotic Cells (%),[2],50% and 51%
same,Population Normal (%),[2],94%
same,Population Pyknosed Nuclei (%),[2],20% and 24%
same,Population Tubulin-Different-Phenotype (%),[2],66% and 70%
same,Total Cell Count,[2],134 and 116
same,Population Apoptotic (%),[3],50%
same,Population Fragmented Nuclei (%),[3],12% and 24%
same,Population Healthy Nuclei (%),[3],73% and 55%
same,Population Hoechst High Intensity Objects (%),[3],2% and 3%
same,Population Membrane Permeable-Phenotype (%),[3],0% and 8%
same,Population Mitotic Cells (%),[3],50%
same,Population Normal (%),[3],97% and 96%
same,Population Pyknosed Nuclei (%),[3],14% and 19%
same,Population Tubulin-Different-Phenotype (%),[3],32% and 50%
same,Total Cell Count,[3],143 and 151
same,Population Apoptotic (%),[4],83% and 40%
same,Population Fragmented Nuclei (%),[4],19% and 39%
same,Population Healthy Nuclei (%),[4],65% and 41%
same,Population Hoechst High Intensity Objects (%),[4],8% and 3%
same,Population Membrane Permeable-Phenotype (%),[4],0% and 8%
same,Population Normal (%),[4],91% and 96%
same,Population Pyknosed Nuclei (%),[4],14% and 19%
same,Population Tubulin-Different-Phenotype (%),[4],63% and 76%
same,Total Cell Count,[4],132 and 116
same,Population Apoptotic (%),[5],84% and 60%
same,Population Fragmented Nuclei (%),[5],18% and 31%
same,Population Healthy Nuclei (%),[5],71% and 52%
same,Population Hoechst High Intensity Objects (%),[5],5%
same,Population Membrane Permeable-Phenotype (%),[5],1% and 5%
same,Population Mitochondria Different-Phenotype (%),[5],12% and 5%
same,Population Mitotic Cells (%),[5],15% and 40%
same,Population Normal (%),[5],94%
same,Population Pyknosed Nuclei (%),[5],10% and 15%
same,Population Tubulin-Different-Phenotype (%),[5],34% and 56%
same,Total Cell Count,[5],138 and 171
same,Population Apoptotic (%),[6],84% and 44%
same,Population Fragmented Nuclei (%),[6],18% and 50%
same,Population Healthy Nuclei (%),[6],63% and 41%
same,Population Membrane Permeable-Phenotype (%),[6],0% and 8%
same,Population Normal (%),[6],85% and 96%
same,Population Pyknosed Nuclei (%),[6],18% and 7%
same,Population Tubulin-Different-Phenotype (%),[6],65% and 67%
same,Total Cell Count,[6],122
